Tested on: Fibroblast
Test: Multiplex assay against human fibroblast
Format: toxicity, cell-based
Outline: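 Live cells were stained at seeding with Hoechst33342, BioTracker Green Microtubule Cytoskeleton Dye, MitoTracker Red and Annexin V Alexa Fluor 680. Following compound addition, they were imaged on a CQ1 microscope at 37°C and 5% CO2 and gated by CellPathfinder machine learning into Hoechst high-intensity objects or normal cells, with normal cells split into healthy, pyknosed or fragmented nuclei and pyknosed cells into mitotic or apoptotic. Tubulin, mitochondrial-mass and membrane-permeability phenotypes are per cents of healthy-nucleus cells.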

[1] = 12 h, 1 µM, compound concentration 1 uM, replicate 1
[2] = 12 h, 1 µM, compound concentration 1 uM, replicate 2
[3] = 12 h, 10 µM, compound concentration 10 uM, replicate 1
[4] = 12 h, 10 µM, compound concentration 10 uM, replicate 2
[5] = 24 h, 1 µM, compound concentration 1 uM, replicate 1
[6] = 24 h, 1 µM, compound concentration 1 uM, replicate 2
[7] = 24 h, 10 µM, compound concentration 10 uM, replicate 1
[8] = 24 h, 10 µM, compound concentration 10 uM, replicate 2
[9] = 48 h, 1 µM, compound concentration 1 uM, replicate 1
[10] = 48 h, 1 µM, compound concentration 1 uM, replicate 2
[11] = 48 h, 10 µM, compound concentration 10 uM, replicate 1
[12] = 48 h, 10 µM, compound concentration 10 uM, replicate 2

CN(C)C/C=C/C(=O)Nc1ccc(C(=O)N2CCCC(Nc3ncc(Cl)c(-c4c[nH]c5ccccc45)n3)C2)cc1 (stereo not given)
Population Apoptotic (%) [1]: 48% | Population Fragmented Nuclei (%) [1]: 15% | Population Healthy Nuclei (%) [1]: 64% | Population Hoechst High Intensity Objects (%) [1]: 2% | Population Membrane Permeable-Phenotype (%) [1]: 2% | Population Mitochondria Different-Phenotype (%) [1]: 11% | Population Mitotic Cells (%) [1]: 51% | Population Normal (%) [1]: 97% | Population Pyknosed Nuclei (%) [1]: 19% | Population Tubulin-Different-Phenotype (%) [1]: 40% | Total Cell Count [1]: 152 | Population Apoptotic (%) [2]: 46% | Population Fragmented Nuclei (%) [2]: 21% | Population Healthy Nuclei (%) [2]: 53% | Population Hoechst High Intensity Objects (%) [2]: 6% | Population Membrane Permeable-Phenotype (%) [2]: 3% | Population Mitochondria Different-Phenotype (%) [2]: 13% | Population Mitotic Cells (%) [2]: 53% | Population Normal (%) [2]: 93% | Population Pyknosed Nuclei (%) [2]: 25% | Total Cell Count [2]: 182 | Population Apoptotic (%) [3]: 59% | Population Fragmented Nuclei (%) [3]: 18% | Population Healthy Nuclei (%) [3]: 53% | Population Hoechst High Intensity Objects (%) [3]: 4% | Population Membrane Permeable-Phenotype (%) [3]: 1% | Population Mitochondria Different-Phenotype (%) [3]: 37% | Population Mitotic Cells (%) [3]: 40% | Population Normal (%) [3]: 95% | Population Pyknosed Nuclei (%) [3]: 27% | Population Tubulin-Different-Phenotype (%) [3]: 77% | Total Cell Count [3]: 140 | Population Apoptotic (%) [4]: 48% | Population Fragmented Nuclei (%) [4]: 23% | Population Healthy Nuclei (%) [4]: 41% | Population Hoechst High Intensity Objects (%) [4]: 8% | Population Membrane Permeable-Phenotype (%) [4]: 12% | Population Mitochondria Different-Phenotype (%) [4]: 19% | Population Mitotic Cells (%) [4]: 51% | Population Normal (%) [4]: 91% | Population Pyknosed Nuclei (%) [4]: 35% | Population Tubulin-Different-Phenotype (%) [4]: 58% | Total Cell Count [4]: 147 | Population Apoptotic (%) [5]: 68% | Population Fragmented Nuclei (%) [5]: 25% | Population Healthy Nuclei (%) [5]: 48% | Population Hoechst High Intensity Objects (%) [5]: 7% | Population Membrane Permeable-Phenotype (%) [5]: 2% | Population Mitochondria Different-Phenotype (%) [5]: 7% | Population Mitotic Cells (%) [5]: 31% | Population Normal (%) [5]: 92% | Population Pyknosed Nuclei (%) [5]: 26% | Population Tubulin-Different-Phenotype (%) [5]: 40% | Total Cell Count [5]: 155 | Population Apoptotic (%) [6]: 37% | Population Fragmented Nuclei (%) [6]: 26% | Population Healthy Nuclei (%) [6]: 49% | Population Membrane Permeable-Phenotype (%) [6]: 10% | Population Mitochondria Different-Phenotype (%) [6]: 10% | Population Mitotic Cells (%) [6]: 62% | Population Pyknosed Nuclei (%) [6]: 23% | Population Tubulin-Different-Phenotype (%) [6]: 54% | Total Cell Count [6]: 181 | Population Apoptotic (%) [7]: 65% | Population Fragmented Nuclei (%) [7]: 13% | Population Healthy Nuclei (%) [7]: 49% | Population Hoechst High Intensity Objects (%) [7]: 2% | Population Membrane Permeable-Phenotype (%) [7]: 0% | Population Mitochondria Different-Phenotype (%) [7]: 52% | Population Mitotic Cells (%) [7]: 34% | Population Normal (%) [7]: 97% | Population Pyknosed Nuclei (%) [7]: 37% | Population Tubulin-Different-Phenotype (%) [7]: 84% | Total Cell Count [7]: 119 | Population Apoptotic (%) [8]: 47% | Population Fragmented Nuclei (%) [8]: 30% | Population Healthy Nuclei (%) [8]: 42% | Population Hoechst High Intensity Objects (%) [8]: 6% | Population Membrane Permeable-Phenotype (%) [8]: 5% | Population Mitochondria Different-Phenotype (%) [8]: 35% | Population Mitotic Cells (%) [8]: 52% | Population Normal (%) [8]: 93% | Population Pyknosed Nuclei (%) [8]: 27% | Population Tubulin-Different-Phenotype (%) [8]: 72% | Total Cell Count [8]: 149 | Population Apoptotic (%) [9]: 63% | Population Fragmented Nuclei (%) [9]: 33% | Population Healthy Nuclei (%) [9]: 36% | Population Hoechst High Intensity Objects (%) [9]: 10% | Population Membrane Permeable-Phenotype (%) [9]: 2% | Population Mitochondria Different-Phenotype (%) [9]: 20% | Population Mitotic Cells (%) [9]: 36% | Population Normal (%) [9]: 90% | Population Pyknosed Nuclei (%) [9]: 30% | Population Tubulin-Different-Phenotype (%) [9]: 48% | Total Cell Count [9]: 150 | Population Apoptotic (%) [10]: 60% | Population Fragmented Nuclei (%) [10]: 35% | Population Healthy Nuclei (%) [10]: 40% | Population Hoechst High Intensity Objects (%) [10]: 8% | Population Membrane Permeable-Phenotype (%) [10]: 8% | Population Mitochondria Different-Phenotype (%) [10]: 25% | Population Mitotic Cells (%) [10]: 40% | Population Normal (%) [10]: 91% | Population Pyknosed Nuclei (%) [10]: 24% | Population Tubulin-Different-Phenotype (%) [10]: 68% | Total Cell Count [10]: 158 | Population Apoptotic (%) [11]: 77% | Population Fragmented Nuclei (%) [11]: 28% | Population Healthy Nuclei (%) [11]: 20% | Population Hoechst High Intensity Objects (%) [11]: 14% | Population Membrane Permeable-Phenotype (%) [11]: 0% | Population Mitochondria Different-Phenotype (%) [11]: 55% | Population Mitotic Cells (%) [11]: 22% | Population Normal (%) [11]: 85% | Population Pyknosed Nuclei (%) [11]: 51% | Population Tubulin-Different-Phenotype (%) [11]: 66% | Total Cell Count [11]: 103 | Population Apoptotic (%) [12]: 68% | Population Fragmented Nuclei (%) [12]: 27% | Population Healthy Nuclei (%) [12]: 41% | Population Hoechst High Intensity Objects (%) [12]: 13% | Population Membrane Permeable-Phenotype (%) [12]: 17% | Population Mitochondria Different-Phenotype (%) [12]: 29% | Population Mitotic Cells (%) [12]: 31% | Population Normal (%) [12]: 86% | Population Pyknosed Nuclei (%) [12]: 30% | Population Tubulin-Different-Phenotype (%) [12]: 80% | Total Cell Count [12]: 130

Cc1nn(C)c2nc(NNC(=O)Nc3cc(Cl)nc(Cl)c3)cc(C(C)C)c12
Population Apoptotic (%) [1]: 62% | Population Fragmented Nuclei (%) [1]: 15% | Population Healthy Nuclei (%) [1]: 68% | Population Hoechst High Intensity Objects (%) [1]: 3% | Population Membrane Permeable-Phenotype (%) [1]: 0% | Population Mitochondria Different-Phenotype (%) [1]: 4% | Population Mitotic Cells (%) [1]: 37% | Population Normal (%) [1]: 96% | Population Pyknosed Nuclei (%) [1]: 15% | Population Tubulin-Different-Phenotype (%) [1]: 27% | Total Cell Count [1]: 178 | Population Apoptotic (%) [2]: 37% | Population Fragmented Nuclei (%) [2]: 31% | Population Healthy Nuclei (%) [2]: 53% | Population Hoechst High Intensity Objects (%) [2]: 2% | Population Mitochondria Different-Phenotype (%) [2]: 7% | Population Mitotic Cells (%) [2]: 62% | Population Normal (%) [2]: 97% | Population Tubulin-Different-Phenotype (%) [2]: 46% | Total Cell Count [2]: 179 | Population Apoptotic (%) [3]: 53% | Population Fragmented Nuclei (%) [3]: 12% | Population Healthy Nuclei (%) [3]: 63% | Population Hoechst High Intensity Objects (%) [3]: 3% | Population Membrane Permeable-Phenotype (%) [3]: 2% | Population Mitochondria Different-Phenotype (%) [3]: 15% | Population Mitotic Cells (%) [3]: 46% | Population Normal (%) [3]: 96% | Population Pyknosed Nuclei (%) [3]: 23% | Population Tubulin-Different-Phenotype (%) [3]: 89% | Total Cell Count [3]: 139 | Population Apoptotic (%) [4]: 21% | Population Fragmented Nuclei (%) [4]: 33% | Population Healthy Nuclei (%) [4]: 56% | Population Hoechst High Intensity Objects (%) [4]: 7% | Population Membrane Permeable-Phenotype (%) [4]: 5% | Population Mitochondria Different-Phenotype (%) [4]: 6% | Population Mitotic Cells (%) [4]: 78% | Population Normal (%) [4]: 92% | Population Pyknosed Nuclei (%) [4]: 10% | Total Cell Count [4]: 140 | Population Apoptotic (%) [5]: 59% | Population Fragmented Nuclei (%) [5]: 18% | Population Healthy Nuclei (%) [5]: 68% | Population Hoechst High Intensity Objects (%) [5]: 1% | Population Membrane Permeable-Phenotype (%) [5]: 1% | Population Mitochondria Different-Phenotype (%) [5]: 3% | Population Mitotic Cells (%) [5]: 40% | Population Normal (%) [5]: 98% | Population Pyknosed Nuclei (%) [5]: 12% | Population Tubulin-Different-Phenotype (%) [5]: 29% | Total Cell Count [5]: 176 | Population Apoptotic (%) [6]: 62% | Population Fragmented Nuclei (%) [6]: 21% | Population Hoechst High Intensity Objects (%) [6]: 2% | Population Membrane Permeable-Phenotype (%) [6]: 2% | Population Mitochondria Different-Phenotype (%) [6]: 6% | Population Mitotic Cells (%) [6]: 37% | Population Normal (%) [6]: 97% | Population Pyknosed Nuclei (%) [6]: 9% | Population Tubulin-Different-Phenotype (%) [6]: 50% | Total Cell Count [6]: 174 | Population Apoptotic (%) [7]: 52% | Population Fragmented Nuclei (%) [7]: 12% | Population Healthy Nuclei (%) [7]: 69% | Population Hoechst High Intensity Objects (%) [7]: 4% | Population Membrane Permeable-Phenotype (%) [7]: 1% | Population Mitochondria Different-Phenotype (%) [7]: 22% | Population Mitotic Cells (%) [7]: 47% | Population Normal (%) [7]: 95% | Population Pyknosed Nuclei (%) [7]: 18% | Population Tubulin-Different-Phenotype (%) [7]: 95% | Total Cell Count [7]: 130 | Population Apoptotic (%) [8]: 25% | Population Fragmented Nuclei (%) [8]: 28% | Population Healthy Nuclei (%) [8]: 61% | Population Hoechst High Intensity Objects (%) [8]: 8% | Population Membrane Permeable-Phenotype (%) [8]: 0% | Population Mitochondria Different-Phenotype (%) [8]: 6% | Population Mitotic Cells (%) [8]: 75% | Population Normal (%) [8]: 91% | Population Pyknosed Nuclei (%) [8]: 9% | Population Tubulin-Different-Phenotype (%) [8]: 89% | Total Cell Count [8]: 132 | Population Apoptotic (%) [9]: 71% | Population Fragmented Nuclei (%) [9]: 18% | Population Healthy Nuclei (%) [9]: 73% | Population Hoechst High Intensity Objects (%) [9]: 1% | Population Membrane Permeable-Phenotype (%) [9]: 1% | Population Mitochondria Different-Phenotype (%) [9]: 2% | Population Mitotic Cells (%) [9]: 28% | Population Normal (%) [9]: 98% | Population Pyknosed Nuclei (%) [9]: 7% | Population Tubulin-Different-Phenotype (%) [9]: 30% | Total Cell Count [9]: 188 | Population Apoptotic (%) [10]: 57% | Population Fragmented Nuclei (%) [10]: 34% | Population Healthy Nuclei (%) [10]: 62% | Population Hoechst High Intensity Objects (%) [10]: 2% | Population Membrane Permeable-Phenotype (%) [10]: 2% | Population Mitotic Cells (%) [10]: 42% | Population Normal (%) [10]: 97% | Population Pyknosed Nuclei (%) [10]: 3% | Population Tubulin-Different-Phenotype (%) [10]: 36% | Total Cell Count [10]: 184 | Population Apoptotic (%) [11]: 93% | Population Fragmented Nuclei (%) [11]: 16% | Population Healthy Nuclei (%) [11]: 70% | Population Hoechst High Intensity Objects (%) [11]: 8% | Population Membrane Permeable-Phenotype (%) [11]: 2% | Population Mitochondria Different-Phenotype (%) [11]: 31% | Population Mitotic Cells (%) [11]: 6% | Population Normal (%) [11]: 91% | Population Pyknosed Nuclei (%) [11]: 13% | Population Tubulin-Different-Phenotype (%) [11]: 96% | Total Cell Count [11]: 129 | Population Apoptotic (%) [12]: 62% | Population Fragmented Nuclei (%) [12]: 38% | Population Healthy Nuclei (%) [12]: 56% | Population Hoechst High Intensity Objects (%) [12]: 3% | Population Mitochondria Different-Phenotype (%) [12]: 5% | Population Mitotic Cells (%) [12]: 37% | Population Normal (%) [12]: 96% | Population Pyknosed Nuclei (%) [12]: 5% | Population Tubulin-Different-Phenotype (%) [12]: 85% | Total Cell Count [12]: 155
